pCIP destab – compounds decreasing mouse p/CIP protein stability. Q05BA5. F442A p/CIP-EGFP cells, EGFP fluorescence, 16 h. decrease of EGFP signal, % at 10 µM. 0.01% of 290,000 active. AID 1984;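 active means EGFP signal decrease of at least 30% at 10 µM or well 3 SD below plate mean, unless failing retest; inactive means the rest, including hits failing retest or dose response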
ABCB6 inh 2 – inhibitors of human ABC transporter ABCB6; 0.19% of 360,000 active; K562-ABCB6 porphyrin accumulation, flow cytometry, 1 h; stronger effect = lower value; Q9NP58; fluorescence ratio to DMSO, % at 10 µM; AID 602162;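 active means fluorescence ratio to DMSO below 75%, the collection mean minus 3 SD; inconclusive means too few cells collected in the well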;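 further: signal is porphyrin accumulated inside mitochondria; 100% equals median channel fluorescence of DMSO control wells; lower ratio means ABCB6 inhibition with less porphyrin fluorescence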
Target sequence (Q9NP58 whole entry, looked up): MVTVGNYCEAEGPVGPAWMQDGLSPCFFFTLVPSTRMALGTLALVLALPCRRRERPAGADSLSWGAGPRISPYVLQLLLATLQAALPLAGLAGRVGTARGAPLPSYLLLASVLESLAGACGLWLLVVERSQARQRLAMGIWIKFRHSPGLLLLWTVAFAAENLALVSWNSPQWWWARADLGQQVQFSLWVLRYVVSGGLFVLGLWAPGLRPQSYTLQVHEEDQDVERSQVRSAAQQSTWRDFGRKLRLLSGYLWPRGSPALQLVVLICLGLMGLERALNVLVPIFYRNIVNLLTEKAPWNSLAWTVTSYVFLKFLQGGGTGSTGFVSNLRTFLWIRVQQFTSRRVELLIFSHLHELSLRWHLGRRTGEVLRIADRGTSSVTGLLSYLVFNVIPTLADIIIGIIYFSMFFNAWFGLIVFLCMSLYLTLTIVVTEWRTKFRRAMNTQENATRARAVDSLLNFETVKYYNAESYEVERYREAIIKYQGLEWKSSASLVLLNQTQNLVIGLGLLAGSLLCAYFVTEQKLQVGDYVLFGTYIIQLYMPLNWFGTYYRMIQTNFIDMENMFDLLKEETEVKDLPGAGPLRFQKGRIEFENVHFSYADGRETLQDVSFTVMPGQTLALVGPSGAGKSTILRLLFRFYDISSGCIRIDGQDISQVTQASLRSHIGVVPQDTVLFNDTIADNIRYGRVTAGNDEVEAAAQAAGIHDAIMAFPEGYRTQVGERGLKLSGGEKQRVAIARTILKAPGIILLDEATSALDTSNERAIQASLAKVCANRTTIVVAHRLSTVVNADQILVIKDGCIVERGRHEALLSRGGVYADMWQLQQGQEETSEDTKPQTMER
Dynein cargo inh – blocks dynein driven cargo transport along microtubules; z-score, hits read low; 0.47% of 220,000 active; 3617.4 mouse cells, GR-EGFP nuclear translocation imaging; test concentration mostly 20 µM; stimulated with dexamethasone, 1 µM; stronger effect = lower value;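 active means plate z-score of nuclear minus cytoplasmic receptor signal below a set negative limit, without overly bright fluorescence or cell loss, cut at about -3.5 in these data, passing the limit was not always enough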;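 further: z-score of nuclear minus cytoplasmic ring GR-EGFP intensity difference per well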
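Also added – dexamethasone, 1.0 µM final · Buffer or medium – tet-free, stripped-serum medium · Schedule – induction 48 h, compound 1 h, agonist 30 min · Detection – formaldehyde fixation, Hoechst nuclear stain, 10x automated fluorescence imaging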
V-ATPase pHluor – regulators of yeast V-ATPase proton transport; response, % at 10 µM; S. cerevisiae, pHLuorin cytosolic pH fluorescence; 0.37% of 350,000 active; in the data active means response mostly above about 7.3%, no sharp cut-off; inactive means mostly below about 5.4%; further: actives read high
KCC2 mod – modulates chloride dependent transport by human KCC2; B-score of Tl+ flux slope (higher = more flux/activation; lower = inhibition) at 10 µM; AID 1456; Q9H2X9; 2.2% of 190,000 active; KCC2 cells, thallium flux FluoZin-2 fluorescence;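 active means thallium flux slope and its plate-corrected score both differing from the plate sample mean at a set confidence after two filtering rounds, in either direction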;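 further: slope of fluorescence scaled to starting intensity during 10 to 20 s after thallium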
Dynein inh conf – dynein cargo transport inhibition, confirmation; shares compounds with Dynein cargo inh; 3617.4 GR-EGFP nuclear translocation imaging, dexamethasone-induced; calls only at 20 µM; 69% of 1,000 active; AID 463116;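 active means inhibition of receptor movement into the nucleus at or above a set limit in both runs, with normal cell brightness and cell count; inconclusive means limit reached in only one run, brightness and count normal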;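 further: dexamethasone at 1 µM final in well for 30 min; nuclear minus cytoplasmic GR-EGFP mean intensity difference in channel 2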
Numbers without * were called inactive; i = inactive; ? = inconclusive; / = not tested or not shown; + = active, no number. Only a selection was taken, and hits are over-represented in it overall.

SMILES	pCIP destab	ABCB6 inh 2	Dynein cargo inh	V-ATPase pHluor	KCC2 mod	Dynein inh conf
COc1cc(C(=O)N/N=C(\C)Cc2ccccc2)cc(OC)c1OC	5	105	0.11	2	0.13	/
CS(=O)(=O)N1CCN(c2ccc(NC(=O)c3ccccc3)cc2)CC1	18	94	-0.38	0	-0.4	/
COC(=O)c1scc(C)c1NC(=O)/C=C/C(=O)O	-8	99	-3.8*	0	-0.26	i
CC1CCN(CCn2c(=S)[nH]c3ccccc3c2=O)CC1	-7	96	/	2	/	/
O=C(CN1C(=O)NC2(CCCc3ccccc32)C1=O)NC1CCCCC1 (stereo not drawn)	/	100	/	0	/	/
O=C(Nc1nnc(-c2ccccn2)o1)c1cccc(Br)c1	9	104	-0.46	5	2	/
CN(C)c1nc(OCCNC(=O)COc2ccccc2Cl)nc(N(C)C)n1	-14	97	-1.1	-4	0.22	/
CCn1c(SC(C)C(=O)Nc2ccc3c(c2)OCCO3)nnc1C1CC1 (stereo not drawn)	/	102	/	-2	/	/
CC(=O)n1cc(N(C(=O)CCl)c2ccc(C)cc2)c2ccccc21	-4	81	-6*	-1	-0.87	+
CC(=O)/C(=C/c1ccccc1)C(=O)Nc1ccccc1C	0	101	-6.7*	-1	0.27	+
CC(C)CC(=O)/C=C/n1c(=S)oc2ccccc21	2	84	-4*	7	0.79	+
COc1ccc(/C=C/C(=O)c2cc(F)ccc2OC(=O)c2ccccc2OC)cc1OC	-21	98	-3.9*	1	-1.6	+
Cc1nc([N+](=O)[O-])c(Br)n1CC(=O)c1ccc(F)cc1	-4	97	-6.1*	0	-0.078	+
N#Cc1cccc(N=c2ssnc2Cl)c1	-7	/	-4.4	4	1.5	+
Cc1cc(C)c(C(=O)OCC(=O)Nc2cccc(S(=O)(=O)N3CCCCC3)c2)c(C)c1	/	85	/	4	/	/
Cc1nc2c(OCc3cc(Cl)cc(Cl)c3)cccn2c1N(C)C(=O)CCC1CCCC1	/	82	/	/	/	/
O=C(/C=C/c1ccc(O)c(O)c1)c1ccccc1O	-15	100	-5.4*	4	-0.77	+
COc1cccc(/C(O)=C/c2nc3ccc(C(=O)NCCc4ccc(Cl)cc4)cc3[nH]c2=O)c1	0	126	-6.8	-1	-1.5	+
O=C(O)CN1C(=O)C=CC1=O	/	99	/	-2	/	/
Cc1noc(C)c1CSCC(=O)NCCN1C(=O)S/C(=C\c2ccccc2F)C1=O	/	91	/	-3	/	/
Cc1cc(OC(C)C(=O)NCCN2CCOCC2)c2c(C)cc(=O)oc2c1 (stereo not drawn)	-4	101	/	-2	/	/
O=C(NC(=S)NNC(=O)c1ccccc1O)c1ccccc1	1	98	/	1	/	/
Nc1ccc(Nc2ccccc2N)cc1	-6	125	-1.1	0	0.13	/
CC(=O)c1cccc(NC(=S)NC(=O)c2ccccc2C)c1	6	128	1.6	6	2.7	/
N#C/C(=C\c1cccs1)C(=O)c1ccccc1Cl	-4	/	-4.9*	11	-1.1	+
SMILES	pCIP destab	ABCB6 inh 2	Dynein cargo inh	V-ATPase pHluor	KCC2 mod	Dynein inh conf
Cc1cnc(CNC(=O)c2ccc3nc([C@@H]4O[C@H](CO)[C@H](O)[C@H](O)[C@H]4O)[nH]c3c2)cn1	/	100	/	/	/	/
COC(=O)c1cc(=O)n(Cc2ccc(F)cc2)c(=Nc2ccccc2)s1	4	96	-4.6*	-3	-0.47	+
CC(=O)n1cc(C(C[N+](=O)[O-])SCCN)c2ccccc21 (stereo not drawn)	-7	104	-3.8*	7	0.48	i
Cc1ccc(-n2nnnc2C(Cl)(Cl)c2nnnn2-c2ccc(C)cc2)cc1	-5	95	-4.6*	1	0.25	+
CN1CC=C2C(C#N)=C(N)C(C#N)(C#N)C(Cc3ccccc3)C2C1 (stereo not drawn)	-4	103	-4.6	0	0.3	i
C#CCOCCOCCOCCNc1nc(N2CCN(C(=O)[C@H]([C@@H](C)CC)n3cc([C@@H](N)Cc4ccc(O)cc4)nn3)CC2)nc(N2CCN(C(=O)[C@H](CCCCN)n3cc([C@@H](N)CO)nn3)CC2)n1	-8	/	2.7	/	0.0078	/
CC1=NN(c2ccccc2)C(=O)/C1=C\C=C\c1ccccc1	-4	93	-5.3*	1	-0.34	+
O=C(Cc1ccccc1F)NCC(c1ccco1)N1CCCCC1 (stereo not drawn)	-32	109	-0.56	1	1	/
C=C(C(=O)c1ccccc1)C(C(=C)C(=O)c1ccccc1)c1ccc(OC)cc1	-20	94	-3.8*	1	-0.54	+
COc1cc(OC)c2c(O)c3c(c(-c4c5c(c(O)c6c(OC)cc(OC)cc46)CO[C@@H](C)[C@H]5O)c2c1)[C@H](O)[C@H](C)OC3	-7	102	-4.5*	-1	-1.6	+
Cc1ccc(-c2nc3c4ccccc4ccn3c2Cc2ccccc2C(F)(F)F)cc1	/	104	/	/	/	/
C#CC1(NC(=S)Nc2cccc(OC)c2)CCCCC1	/	101	/	0	/	/
COc1ccccc1N1C(=O)CC(Sc2n[nH]c(-c3cccc(C)c3)n2)C1=O (stereo not drawn)	-6	103	-3.6*	1	-0.045	+
COc1ccc(CNC(=O)Cn2nnc3ccccc3c2=O)cc1	-11	102	-5.3*	0	0	i
C=CCN1C=CC(=CC=C(C#N)C#N)C=C1	-109	98	1.8	0	-5.3	/
CC(=O)/C=C/n1c(=S)oc2ccccc21	10	/	-4.1*	/	0.88	+
CC(C)CN1C(=O)/C(=C/c2c(N3CCc4ccccc4C3)nc3ccccn3c2=O)SC1=S	-443	/	-8.6	/	0.51	i
O=C(Nc1nnc(-c2ccco2)o1)c1ccc(Cl)s1	-32	100	/	1	/	/
O=c1c2ccccc2sn1-c1ccccc1	-13	108	-5.2*	6	0.27	+
C[C@H](CO)N1C[C@H](C)[C@H](CN(C)S(=O)(=O)c2ccc(C#N)cc2)OCc2cnnn2CCCC1=O	/	98	/	0	/	/
CC1(Cc2ccccc2C#N)C(=O)Nc2ccc(-c3ccccc3)cc21 (stereo not drawn)	/	106	/	/	/	/
O=S1(=O)CC=C(CSC(=S)NC2CCS(=O)(=O)C2)C1 (stereo not drawn)	-20	94	-4.8*	-4	1.2	+
Cc1nc(SC2CC(=O)N(c3ccccc3)C2=O)n[nH]1 (stereo not drawn)	4	100	-3.7*	/	-0.11	i
COC(=O)c1cc(=O)n(CCc2ccc(OC)c(OC)c2)c(=Nc2ccc(F)c(Cl)c2)s1	-3	98	-4*	2	0.71	+
CN(C)S(=O)(=O)c1cccc(-n2sc3ccccc3c2=O)c1	-2	101	-3.6*	-3	-0.64	i
CCCCS(=O)(=O)/C=C\C1C2C=CC(C2)C1S(=O)(=O)CCCC (stereo not drawn)	0	102	0.41	5	/	/
CC(Oc1ccccc1)c1ccnc(N)n1 (stereo not drawn)	5	100	0.83	0	0.8	/
ClC1=C(Cl)C(Cl)=C(Cl)C1=C/C=C/c1ccccc1	-18	90	-4.1*	-2	-0.024	i

Bioassay records (PubChem BioAssay)
